Laboratory results taken from ChEMBL document CHEMBL4004808, “Antibacterial and Cytotoxic Phenolic Metabolites from the Fruits of Amorpha fruticosa” (J Nat Prod, 2017).
≈ marks a conversion by molar mass, not a printed value. Calls of active or inactive are those of the source. The rule behind the calls is not given here.

Legend:
THP-1 = test: Cytotoxicity against human THP1 cells after 48 hrs by resazurin dye-based fluorescence analysis; format: cell-based; conditions: THP-1, 48 h
Enterococcus faecalis [1] = test: Antibacterial activity against Enterococcus faecalis ATCC 29212 by broth microdilution method; format: functional
Procedure, shortened: (§1)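 MIC determined by broth microdilution following CLSI recommendations, with moxifloxacin as positive control and DMSO as negative control.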

MRC5 = test: Cytotoxicity against human MRC5 cells after 48 hrs by resazurin dye-based fluorescence analysis; format: cell-based; conditions: MRC5, 48 h
L5178Y = test: Cytotoxicity against mouse L5178Y cells by MTT assay; format: functional, cell-based
Procedure, shortened: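 MTT proliferation assay on the L5178Y murine lymphoma line, run three times; kahalalide F as positive control and 0.1% DMSO in medium as negative control.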

Enterococcus faecalis [2] = test: Antibacterial activity against vancomycin-resistant Enterococcus faecalis ATCC 51299 by broth microdilution method; format: functional; procedure, shortened: as §1
Enterococcus faecium [3] = test: Antibacterial activity against Enterococcus faecium ATCC 700221 by broth microdilution method; format: functional
Procedure, shortened: (§2)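 MIC by broth microdilution following CLSI recommendations; moxifloxacin as positive control, DMSO as negative control.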

Enterococcus faecium [4] = test: Antibacterial activity against Enterococcus faecium ATCC 35667 by broth microdilution method; format: functional; procedure, shortened: as §2
Staphylococcus aureus [5] = test: Antibacterial activity against methicilin-resistant Staphylococcus aureus ATCC 700699 by broth microdilution method; format: functional; conditions: Mu50; procedure, shortened: as §1
[6] = system: Mycobacterium tuberculosis; test: Antibacterial activity against Mycobacterium tuberculosis by broth microdilution method; format: functional
Staphylococcus aureus [7] = test: Antibacterial activity against Staphylococcus aureus ATCC 25923 by broth microdilution method; format: functional
Acinetobacter baumannii = test: Antibacterial activity against Acinetobacter baumannii ATCC BAA1605 by broth microdilution method; format: functional; procedure, shortened: as §2

| Structure (SMILES) | IC50 (THP-1) [µM] | MIC (Enterococcus faecalis [1]) [µM] | IC50 (MRC5) [µM] | Activity (L5178Y) | MIC (Enterococcus faecalis [2]) [µM] | MIC (Enterococcus faecium [3]) [µM] | MIC (Enterococcus faecium [4]) [µM] | MIC (Staphylococcus aureus [5]) [µM] | MIC [6] [µM] | MIC (Staphylococcus aureus [7]) [µM] | MIC (Acinetobacter baumannii) [µM] | IC50 (L5178Y) [µM] |
| --- | --- | --- | --- | --- | --- | --- | --- | --- | --- | --- | --- | --- |
| CC(C)=CCC/C(C)=C/Cc1c(O)cc(/C=C/c2ccccc2)cc1O [AMORPHASTILBOL] | 25 | 12.5 (≈ 4.36 µg/mL) | 50 | inactive | 6.3 (≈ 2.2 µg/mL) | 6.3 (≈ 2.2 µg/mL) | 6.3 (≈ 2.2 µg/mL) | 3.1 (≈ 1.08 µg/mL) | > 50 | 6.3 (≈ 2.2 µg/mL) | > 50 |  |
| COC1=CC(=O)[C@]2(C=C1OC)OC[C@H]1Oc3c4c(cc(O)c3C(=O)[C@H]12)OC(C)(C)C=C4 |  |  |  |  |  |  |  |  |  |  |  | 1.3 |
| C=C(C)[C@@H](O)CC/C(C)=C/Cc1c(O)cc(CCc2ccccc2)c(C(=O)O)c1O |  |  |  | inactive |  |  |  |  |  |  |  |  |
| CC(C)=CCC/C(C)=C/Cc1c(O)cc(O)c2c1O[C@H](c1ccccc1)[C@H](O)C2=O | 100 | 50 (≈ 20.4 µg/mL) | 100 |  | 100 (≈ 40.8 µg/mL) | 100 (≈ 40.8 µg/mL) | 100 (≈ 40.8 µg/mL) | 100 (≈ 40.8 µg/mL) | > 50 | 100 (≈ 40.8 µg/mL) | > 50 |  |
| COc1cc2c(cc1OC)[C@@H]1C(=O)c3c(O)cc4c(c3O[C@@H]1CO2)C=CC(C)(C)O4 [TOXICAROL] |  |  |  |  |  |  |  |  |  |  |  | 0.2 |
| COc1c(N2C[C@@H]3CCCN[C@@H]3C2)c(F)cc2c(=O)c(C(=O)O)cn(C3CC3)c12 [MOXIFLOXACIN] |  | 0.9 (≈ 0.361 µg/mL) |  |  | 0.9 (≈ 0.361 µg/mL) | 7.8 (≈ 3.13 µg/mL) | 1.9 (≈ 0.763 µg/mL) | 3.8 (≈ 1.53 µg/mL) |  | < 0.9 |  |  |
| COc1cc2c(cc1OC)[C@@H]1C(=O)c3ccc4c(c3O[C@@H]1CO2)C[C@H](C(C)(C)O[C@@H]1O[C@H](CO)[C@@H](O)[C@H](O)[C@H]1O)O4 |  |  |  |  |  |  |  |  |  |  |  | 1.7 |
| COc1cc2c(cc1OC)-c1c(oc3c4c(ccc3c1=O)OC(C)(C)C=C4)CO2 [DEHYDRODEGUELIN] |  |  |  |  |  |  |  |  |  |  |  | 10.2 |
| COC1=C[C@]2(OC[C@H]3Oc4c(ccc5c4C=CC(C)(C)O5)C(=O)[C@H]32)C(=O)CC1=O |  |  |  |  |  |  |  |  |  |  |  | 7.6 |
| CC(C)=CCC/C(C)=C\Cc1c(O)cc(CCc2ccccc2)c(C(=O)O)c1O | 100 | 100 (≈ 39.5 µg/mL) | 100 | inactive | 100 (≈ 39.5 µg/mL) | 100 (≈ 39.5 µg/mL) | 100 (≈ 39.5 µg/mL) | 100 (≈ 39.5 µg/mL) | > 50 | 100 (≈ 39.5 µg/mL) | > 50 |  |
| COc1cc(CCc2ccccc2)c(C(=O)O)c(O)c1C/C=C(/C)CCC=C(C)C | 100 | 6.3 (≈ 2.57 µg/mL) | 100 | inactive | 6.3 (≈ 2.57 µg/mL) | 6.3 (≈ 2.57 µg/mL) | 6.3 (≈ 2.57 µg/mL) | 12.5 (≈ 5.11 µg/mL) | > 50 | 12.5 (≈ 5.11 µg/mL) | > 50 |  |
| CC(C)=CCC/C(C)=C/Cc1c(O)cc(/C=C\c2ccccc2)cc1O | 100 | 100 (≈ 34.8 µg/mL) | 100 | inactive | 100 (≈ 34.8 µg/mL) | 100 (≈ 34.8 µg/mL) | 100 (≈ 34.8 µg/mL) | 100 (≈ 34.8 µg/mL) | > 50 | 100 (≈ 34.8 µg/mL) | > 50 |  |
| COc1cc2c(cc1OC)[C@@H]1C(=O)c3ccc(O)c(CC=C(C)C)c3O[C@@H]1CO2 [ROTENONIC ACID] |  |  |  |  |  |  |  |  |  |  |  | 0.6 |
| C=C(C)[C@H]1Cc2c(ccc3c2O[C@@H]2COc4cc(OC)c(OC)cc4[C@@H]2C3=O)O1 [ROTENONE] |  |  |  |  |  |  |  |  |  |  |  | 0.3 |
| COc1cc(CCc2ccccc2)c(C(=O)O)c(O)c1CC=C(C)C [AMORFRUTIN A] | 50 | 100 (≈ 34 µg/mL) |  | inactive | 25 (≈ 8.51 µg/mL) | 25 (≈ 8.51 µg/mL) | 50 (≈ 17 µg/mL) | 6.3 (≈ 2.14 µg/mL) | > 50 | 50 (≈ 17 µg/mL) | > 50 |  |
| CC(C)=CCC/C(C)=C/Cc1c(O)cc(/C=C\c2ccccc2)c(C(=O)O)c1O | 100 | 50 (≈ 19.6 µg/mL) | 100 | inactive | 100 (≈ 39.2 µg/mL) | 100 (≈ 39.2 µg/mL) | 50 (≈ 19.6 µg/mL) | 100 (≈ 39.2 µg/mL) | > 50 | 50 (≈ 19.6 µg/mL) | > 50 |  |
| COc1ccc(-c2coc3c(C/C=C(\C)CCC=C(C)C)c(O)cc(O)c3c2=O)cc1O | 50 | 50 (≈ 21.8 µg/mL) | 50 |  | 100 (≈ 43.7 µg/mL) | 25 (≈ 10.9 µg/mL) | 25 (≈ 10.9 µg/mL) | 100 (≈ 43.7 µg/mL) | > 50 | 100 (≈ 43.7 µg/mL) | > 50 |  |
| C=C(C)[C@@H](O)CC/C(C)=C/Cc1c(OC)cc(CCc2ccccc2)c(C(=O)O)c1O |  |  |  | inactive |  |  |  |  |  |  |  |  |
| COc1cc2c(cc1OC)[C@@H]1C(=O)c3ccc4c(c3O[C@@H]1CO2)C[C@H](C(C)(C)O)O4 [DALPANOL] |  |  |  |  |  |  |  |  |  |  |  | 0.7 |
| CC(C)=CCC/C(C)=C/Cc1c(O)cc(/C=C/c2ccccc2)c(C(=O)O)c1O | 100 | 25 (≈ 9.81 µg/mL) | 100 | inactive | 25 (≈ 9.81 µg/mL) | 25 (≈ 9.81 µg/mL) | 25 (≈ 9.81 µg/mL) | 12.5 (≈ 4.91 µg/mL) | > 50 | 12.5 (≈ 4.91 µg/mL) | > 50 |  |
| CC(C)=CCC/C(C)=C/Cc1c(O)ccc(C(=O)/C=C/c2ccc(O)cc2)c1O [XANTHOANGELOL] | 25 | 12.5 (≈ 4.91 µg/mL) | 25 |  | 6.3 (≈ 2.47 µg/mL) | 3.1 (≈ 1.22 µg/mL) | 12.5 (≈ 4.91 µg/mL) | 3.1 (≈ 1.22 µg/mL) | > 50 | 25 (≈ 9.81 µg/mL) | > 50 |  |
| C/C=C1\NC(=O)[C@H](Cc2ccccc2)NC(=O)[C@@H](C(C)C)NC(=O)[C@@H](C(C)CC)NC(=O)[C@H](NC(=O)[C@H](NC(=O)[C@H](CCCN)NC(=O)[C@@H]2CCCN2C(=O)[C@H](NC(=O)[C@@H](NC(=O)[C@@H](NC(=O)[C@H](NC(=O)CCCC(C)C)C(C)C)C(C)O)C(C)C)C(C)C)C(C)CC)C(C)OC(=O)[C@H](C(C)C)NC1=O (some centres not stated) |  |  |  |  |  |  |  |  |  |  |  | 4.3 |
| COc1ccc(-c2coc3cc(O)c(C/C=C(\C)CCC=C(C)C)c(O)c3c2=O)cc1O | 50 | 25 (≈ 10.9 µg/mL) | 50 |  | 50 (≈ 21.8 µg/mL) | 12.5 (≈ 5.46 µg/mL) | 25 (≈ 10.9 µg/mL) | 100 (≈ 43.7 µg/mL) | > 50 | 100 (≈ 43.7 µg/mL) | > 50 |  |
| C=C(CO)[C@H]1Cc2c(ccc3c2O[C@@H]2COc4cc(OC)c(OC)cc4[C@]2(O)C3=O)O1 [DABINOL] |  |  |  |  |  |  |  |  |  |  |  | 0.2 |
| COc1cc2c(cc1OC)[C@@H]1C(=O)c3ccc4c(c3O[C@@H]1CO2)C=CC(C)(C)O4 [DEGUELIN] |  |  |  |  |  |  |  |  |  |  |  | 0.2 |
| COc1cc(O)c2c(c1)O[C@@H]1COc3cc(OC)c(OC)cc3[C@@H]1C2=O |  |  |  |  |  |  |  |  |  |  |  | 0.2 |
| CC(C)=CCC/C(C)=C/Cc1c(O)cc(CCc2ccccc2)cc1O | 50 | 25 (≈ 8.76 µg/mL) |  | inactive | 12.5 (≈ 4.38 µg/mL) | 12.5 (≈ 4.38 µg/mL) | 12.5 (≈ 4.38 µg/mL) | 6.3 (≈ 2.21 µg/mL) | > 50 | 25 (≈ 8.76 µg/mL) | > 50 |  |
| COc1cc(/C=C/c2ccccc2)cc(OC)c1C/C=C(\C)CCC=C(C)C | 100 | > 100 | 100 | inactive | > 100 | > 100 | 100 (≈ 37.7 µg/mL) | > 100 | > 50 | > 100 | > 50 |  |
